# Source: publication PMC11718131 (Communications Biology, 2025)
# Peptide text beside a SMILES is read from it. * marks the point of attachment. Cbz = O=C(OCc1ccccc1)*
# Key:
# [1] = cited from earlier work
# wildtype (WT) CA2 = details: in words; cited from earlier work
# [2] = test system: proteasome; GFP-CA2-DRD fusion in Jurkat cells; experiment: Proteasome inhibition assay; type: cell-based, human; details: 10 µM MG132, 4 h without ACZ after 24 h ACZ; versus vehicle
# How it was run: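 Cells then washed with fresh media and split in two: one arm […] 10 µM MG132 for 4 h. GFP expression read by flow cytometry.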
# [3] = Huntington's disease; cited from earlier work
structure (smiles),measurement,setting,value
"CC(=O)Nc1nnc(S(N)(=O)=O)s1 [ACZ, acetazolamide]",total in vivo exposure levels,[1]; FDA-approved and clinically used doses,~ 100 µM
same,total concentrations in plasma and other tissues,"[1]; approved doses, in words",micromolar range
same,affinity to CA2,wildtype (WT) CA2,low nanomolar affinity
CC(C)C[C@@H](C=O)NC(=O)[C@H](CC(C)C)NC(=O)[C@H](CC(C)C)NC(=O)OCc1ccccc1 [MG132] (Cbz-Leu-Leu-Leu-aldehyde),decrease in GFP levels after ACZ withdrawal,[2],smaller decrease in GFP levels
CC1(C)CC(Oc2ccc(-c3ccc(-c4cn[nH]c4)cc3O)nn2)CC(C)(C)N1 [branaplam],clinical trial outcome,[3],halted because of drug-related side effects
